According to ChEMBL document CHEMBL4513216, “Probing the Open Global Health Chemical Diversity Library for Multistage-Active Starting Points for Next-Generation Antimalarials” (ACS Infect Dis, 2020):

Assay: Toxicity liver stage against HepG2, at 10uM
Assay type: cell-based
Design: test concentration 10 uM, cell line HepG2-A16-CD81EGFP
Conditions: human, HepG2-A16-CD81EGFP cells; read-out: INHIBITION
In short: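 Uninfected HepG2-A16-CD81EGFP cells, 3 × 10^3 per well, 1536-well, plated on prespotted compound at 10 μM final, parasite-free screening media added to match infected plates; puromycin 10 μM positive, DMSO 0.5% negative; run in parallel with 48 h PbLuc assay at 37 °C, 5% CO2; viability by CellTiter-Glo luminescence, normalized to controls.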

Row | SMILES | cytotoxicity at 10 µM
1 | Cc1cccc(-c2noc([C@@H]3Cc4nc[nH]c4CN3)n2)c1 | 0.442%
2 | c1cncc(O[C@H]2COCCN(C3CCC3)C2)c1 | 0.514%
3 | CC(C)C[C@@H]1N[C@H](C(=O)NCC2CC2)Cc2c[nH]c3cccc1c23 | 12.4%
4 | CCCNC(=O)COc1cc(C)c2c(C)nn(-c3ccccc3)c2n1 | -0.295%
5 | O=C(CN1C(=O)CC2(CCCC2)C1=O)NCCc1nccs1 | 0.566%
6 | Cc1nc(C)c(CC(=O)NCc2ccccc2F)s1 | 6.23%
7 | CS(=O)(=O)N1CCc2ccc(=O)n(CC3CC3)c2CC1 | 7.25%
8 | O=C(c1ccc2[nH]ccc2c1)N1Cc2nc(CN3CCCC3)oc2C1 | 6.98%
9 | O=C(CC1CCN(c2cccnn2)CC1)Nc1nncs1 | 1.01%
10 | NC(=O)c1cnc(NC2CC2)nc1CCNC(=O)CC1CCCC1 | 3.29%
11 | CN(C)c1cncc(C2CCN(CC(N)=O)CC2)n1 | 3.07%
12 | Cc1ncc(CN2CCc3c(nc(-c4ccccn4)[nH]c3=O)C2)n1C | -30.1%
13 | CC(C)S(=O)(=O)NC(=O)CC(c1ccccc1)C(F)(F)F (stereo not drawn) | -43.9%
14 | COc1ccncc1NC(=O)c1[nH]nc(C(C)C)c1Br | 4.04%
15 | NC(=O)CN1CCC(NC(=O)COCCOc2ccccc2)CC1 | -9.46%
16 | O=C1CC(N(C(=O)c2csc(-c3ccccc3)n2)C2CC2)C(=O)N1 (stereo not drawn) | 15.2%
17 | COc1ccc(C2CCCN2c2cnccn2)c(OC)c1 (stereo not drawn) | 3.72%
18 | CN(CCOc1cccc(S(C)(=O)=O)c1)CC(F)F | 13%
19 | CCc1ccc(C(=O)NCC2CCCN2CC)o1 (stereo not drawn) | 0.632%
20 | CNC(=O)c1cccc(NC(=O)NC(C)CCc2cccn2C)c1C (stereo not drawn) | -1.39%
21 | Cc1cc(C)n(C2CN(Cc3ccc(C(=O)N4CCCC4)cc3)C2)n1 | 1.89%
22 | Cn1cc(CNC2CCc3ncnn3C2)c(-c2cccnc2)n1 (stereo not drawn) | -5.92%
23 | CC1CCc2nc(NC(=O)CN(C)C(=O)c3ccco3)sc2C1 (stereo not drawn) | -11.4%

Row | SMILES | cytotoxicity at 10 µM
24 | COCc1ccc(C(=O)N2CCCN(C(=O)OCC(C)C)CC2)cc1 | 13.4%
25 | CCc1ncc2c(n1)CN(Cc1cn3ccsc3n1)CC2 | -8.26%
26 | CC(=O)NCC1CCN(C(=O)NCCc2ccc3c(c2)OCO3)CC1 | -5.22%
27 | N#Cc1ccc(CN2CCN(C(=O)CCn3cncn3)CC2)cc1 | -7.06%
28 | CCOc1cccc(CNc2cncc(-n3cccn3)n2)c1 | -0.363%
29 | CCCC(NC(=O)c1occc1C)c1nnn[nH]1 (stereo not drawn) | -9.36%
30 | Cc1cc2n(n1)CC(CNC1CCN(c3ccccn3)CC1)CN2 (stereo not drawn) | 6.09%
31 | C=C(C)CNC1CCCN(Cc2noc(C3CC3)n2)C1 (stereo not drawn) | -4.56%
32 | OCCN1CCN(Cc2cc3c(cc2Br)OCCO3)CC1 | 7.59%
33 | CC(=O)N1CCN(CCNS(=O)(=O)c2c(F)cccc2F)CC1 | -1.14%
34 | CC(CNS(N)(=O)=O)c1ccc(F)c(F)c1 (stereo not drawn) | -12.1%
35 | Cc1n[nH]c(C)c1C1CCCN1C(=O)NC(C)(C)C (stereo not drawn) | -4.27%
36 | Cc1occc1C(=O)N1CCCN(Cc2cnn(C(C)C)c2)CC1 | -5.62%
37 | CCc1nc(CNC2CCCc3c2cnn3CC)cs1 (stereo not drawn) | 5.12%
38 | O=C(CCS(=O)(=O)C1CCCC1)NCCc1cccc(O)c1 | -3.09%
39 | Cc1nc(CN(C)C(=O)NC(C)c2ccc3c(c2)OCCO3)cs1 (stereo not drawn) | -4.45%
40 | Cc1ccc2c(c1)OC1(NC2=O)C(=O)N(C)c2ccccc21 (stereo not drawn) | -23.8%
41 | Cn1ccc(C(=O)NCc2cccc(Cn3ccnc3)c2)cc1=O | 8.42%
42 | Cn1c(CC2CCS(=O)(=O)C2)nnc1SCCOc1cccc(Cl)c1 (stereo not drawn) | 14.4%
43 | Cc1nn(CCO)c(C)c1CNC1CCc2c(Cl)cccc21 (stereo not drawn) | -6.34%
44 | Cc1cnn(CC2CCCN2CC(=O)N(C)CCC#N)c1 (stereo not drawn) | 7%
45 | COCCNC(=O)[C@]12COC[C@H]1CN(C1CCOCC1)C2 | -109%
46 | Cc1csc(CN2C[C@@H]3COC[C@]3(C(=O)NCc3ccco3)C2)n1 | -105%

Row | SMILES | cytotoxicity at 10 µM
47 | CCOCC1CN(C(=O)Cc2ccccn2)Cc2cn(CC)nc21 (stereo not drawn) | 5.06%
48 | CS(=O)(=O)NC1CCc2c(ccc(=O)n2CC2CC2)C1 (stereo not drawn) | 4.84%
49 | CCN(Cc1nc(COC)no1)Cc1cccnc1NC | -43.7%
50 | Cc1nsc(NC(=O)NC2CCOCC2)n1 | -10.1%
51 | Cc1nc(N2CC[C@@H](c3ccc4ccccc4c3)[C@H](O)C2)no1 | -3.65%
52 | CC(Cn1ccnc1)NCc1csc2c1CCCC2 (stereo not drawn) | -3.37%
53 | CN(C)c1ncnc2c1CCN(S(=O)(=O)c1cccc3nsnc13)C2 | 4.01%
54 | COc1cccc(OCCn2c(C)c(C)oc2=O)c1 | -7.12%
55 | OCCOCCNCC1(c2ccc(F)cc2)CCOC1 (stereo not drawn) | -147%
56 | OC1CCN(CCCNc2nccc(C3CCCC3)n2)CC1 | -1.81%
57 | CN(C)c1cnn(CC(=O)N2Cc3ccccc3C2)c(=O)c1 | 4.52%
58 | c1csc(CCNc2nc(-c3ccncc3)nc3c2CCNCC3)c1 | -165%
59 | CCC(C)N(Cc1ccncc1)Cc1cccc(Cn2cccn2)c1 (stereo not drawn) | -45.1%
60 | CN(C)Cc1cc(-c2nccn2CCc2cccnc2)ccc1O | -42.9%
61 | Cc1cc(N2CCCN(CCc3ccccc3)CC2)ccn1 | -3.67%
62 | O=C1CCCN1C1CCCN(CCOc2ccc(F)cc2)C1 (stereo not drawn) | 7.62%
63 | O=C1CCC2(CCCN(CCn3cc(Cl)cn3)C2)CN1C1CCCC1 (stereo not drawn) | 4.71%
64 | O=C(c1cncc(F)c1)N1CCC(c2ncc[nH]2)CC1 | -1.39%
65 | CN(C(=O)CCc1cccs1)C1CCCN(C2Cc3ccccc3C2)C1 (stereo not drawn) | -4.49%
66 | CC(=O)N(C/C=C/c1ccccc1)CCO | 4.64%
67 | COCc1ncc(CN2CC(Oc3c(C)cccc3C)C2)cn1 | 5.12%
68 | NC(=O)c1cc2c(nc1CCOc1ccc(F)cc1)CCC2 | 4.22%
69 | Cc1cc(C)n(CC(=O)N2CCCCC2CCc2cccs2)c(=O)n1 (stereo not drawn) | 6.93%

Row | SMILES | cytotoxicity at 10 µM
70 | CCCn1cnnc1-c1nc2c([nH]1)CC(c1ccc(Cl)cc1)CNC2=O (stereo not drawn) | -31.1%
71 | CCCc1nc(CNC(=O)Cc2cc(C)no2)cs1 | -11.5%
72 | COCc1cc(N(C)Cc2c(C)nn(C)c2C)n2nccc2n1 | 2.45%
73 | Fc1cc(Cl)cnc1N1CCCC(c2nccn2Cc2ccncc2)C1 (stereo not drawn) | -2%
74 | Cc1ccc(-c2cc(C(=O)N3CCCC3c3cccnc3)[nH]n2)o1 (stereo not drawn) | -1.41%
75 | Cc1ccc(OC2(C(=O)O)CCN(C(=O)CCc3ccco3)CC2)cc1 | -8.06%
76 | CC(=O)N1CCCn2nc(CNS(=O)(=O)c3cc(C)cs3)cc2C1 | -9.58%
77 | Cc1cc(F)ccc1OC1(C(=O)O)CCN(Cc2cccnc2N)CC1 | -1.83%
78 | COc1ccc(CCNC(C)c2ccc3[nH]c(=O)[nH]c3c2)cc1OC (stereo not drawn) | -16.8%
79 | Cc1ccsc1CN(Cc1nc2c(cnn2C)c(=O)[nH]1)C(C)C | -7.27%
80 | Cc1noc(C)c1CNC(=O)N(C)C1CCN(c2ccccc2)C1=O (stereo not drawn) | -8.63%
81 | Cc1cc(CN2CCN(C(=O)NCc3ccco3)CC2)no1 | -14.8%
82 | CC(C)Oc1ncccc1CNC(=O)N1CCCC1c1ccsc1 (stereo not drawn) | -8.25%
83 | Cc1ccc(NC2CCN(C(=O)c3cccc4c3ccn4C)CC2)nn1 | -17.3%
84 | O=C(c1cc2ccccc2[nH]1)N1CCC(Nc2cccnn2)CC1 | -16.9%
85 | CCOc1ncccc1CNC(=O)Nc1ccccc1 | -4.87%
86 | Cc1cnn(CCNCc2nnc(-c3ccccc3)o2)c1 | -10.4%
87 | CC(=O)Nc1nc(CN2CCOC(Cn3cccn3)C2)cs1 (stereo not drawn) | -5.69%
88 | CCN1CCN(C2CCN(Cc3nnc(C4CC4)o3)CC2)C1=O | 1.75%
89 | Cc1c(Cl)c(CN2CCCC2Cn2cncn2)nc2ccccc12 (stereo not drawn) | -13.3%
90 | CCc1nc(C2CCCN2Cc2nc(Cc3ccccc3)no2)no1 (stereo not drawn) | 3.12%
91 | Cn1cc(CCNC(=O)CCc2ccc3c(c2)OCO3)cn1 | -7.15%
92 | CN1CC(=O)N(c2cccnc2)CC12CCN(C(=O)C1CCCCC1)C2 (stereo not drawn) | 1.55%

Row | SMILES | cytotoxicity at 10 µM
93 | CC(=O)NCC(=O)N1Cc2nccn2CC(COc2cccnc2)C1 (stereo not drawn) | -2.6%
94 | Cn1nc(C2CCCN(Cc3cccc(F)c3)C2)c2nccnc21 (stereo not drawn) | -3.96%
95 | Cc1occc1C(=O)N1Cc2nccn2CC(CN2CCCC2)C1 (stereo not drawn) | -105%
96 | O=C(N1CCCC1)N1CCN(Cc2cccnc2)c2ncccc2C1 | 3.33%
97 | O=C(CO)N1CCC(F)(F)C2(CCN(c3ccccc3)C2)C1 (stereo not drawn) | 13.8%
98 | O=C(c1ccncc1)N1CCOC2(COCCN(c3cccnc3)C2)C1 (stereo not drawn) | 6.25%
99 | CO[C@@H]1CCN(c2ncc(F)cn2)[C@@H]2CN(Cc3cccnc3)C[C@@H]21 | 11.8%
100 | c1csc(CN2CCc3ncnc(C4CCOC4)c3CC2)n1 (stereo not drawn) | 4.53%
101 | O=C(O)[C@]12CCCN(C3CCOC3)C[C@H]1CN(c1ncccn1)C2 (stereo partly drawn) | -97.4%
102 | Cn1cc(CN2CCC[C@]3(C[C@H](Oc4ncccc4F)CO3)C2)cn1 | 9.92%
103 | COc1cc(N2C[C@@H]3COC[C@]3(C(=O)NC3CC(F)(F)C3)C2)ncn1 | 14.7%
104 | Cc1cccc(CN2CCc3onc(Cn4cccc4)c3C2)n1 | 7.81%
105 | c1cncc(CN2CCn3c(Cn4cncn4)cnc3C2)c1 | -70.9%
106 | COc1cccc(CNc2c(C)nn(C(C)C)c2C)c1 | -46.9%
107 | c1ccc(OC[C@@H]2CCC[C@@]23CNCCO3)nc1 | 9.93%
108 | Cc1csc(CN2CCn3c(COc4cccnc4)cnc3C2C)n1 (stereo not drawn) | -98.4%
109 | CN(Cc1ccco1)[C@@H]1CN(Cc2cccs2)C[C@@H]2CCCO[C@@H]21 | 3.65%
110 | Cn1nc(COc2cccnc2)c2c1CCN(Cc1ccco1)C2 | -5.57%
111 | CCc1ccc(CN2CCN(C)c3ncccc3C2)o1 | 3.78%
112 | COCCN1CCN(S(=O)(=O)c2ccccc2)Cc2cccnc21 | 4.77%
113 | Cc1[nH]c(C2(N)CCCCC2)nc(=O)c1C | -0.846%
